Results taken from ChEMBL document CHEMBL2417403, “N-terminal guanidinylation of TIPP (Tyr-Tic-Phe-Phe) peptides results in major changes of the opioid activity profile” (Bioorg Med Chem Lett, 2013).
Where a SMILES comes first, the peptide text is derived from it.

Tests used:
[1] = molecular target: Delta-type opioid receptor (Mus musculus) (UniProt P32300); assay: Partial agonist activity at delta opioid receptor in mouse vas deferens assessed as inhibition of electrically-stimulated muscle contraction
Chain of Delta-type opioid receptor (Mus musculus) (P32300 whole entry): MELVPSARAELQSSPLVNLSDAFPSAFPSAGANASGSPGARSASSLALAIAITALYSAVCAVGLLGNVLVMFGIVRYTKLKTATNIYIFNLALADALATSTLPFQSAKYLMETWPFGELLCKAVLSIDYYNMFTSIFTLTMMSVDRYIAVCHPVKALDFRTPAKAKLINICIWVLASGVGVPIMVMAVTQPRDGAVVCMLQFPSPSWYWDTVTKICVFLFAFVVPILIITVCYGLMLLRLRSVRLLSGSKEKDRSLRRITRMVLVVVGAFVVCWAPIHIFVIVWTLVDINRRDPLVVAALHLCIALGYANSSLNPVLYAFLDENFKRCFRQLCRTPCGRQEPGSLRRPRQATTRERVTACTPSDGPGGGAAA
Procedure, shortened: (§1)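 Mouse vas deferens bioassay, delta-representative tissue. Agonist potency was expressed as IC₅₀ and antagonist activity as a Ke value.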

[2] = molecular target: Delta-type opioid receptor (Mus musculus) (UniProt P32300); assay: Antagonist activity at delta opioid receptor in mouse vas deferens assessed as inhibition of electrically-stimulated muscle contraction; procedure, shortened: as §1
[3] = molecular target: mu/kappa opioid receptor (Cavia porcellus) (UniProt P41144+P97266); assay: Partial agonist activity at mu/kappa opioid receptor in guinea pig ileum assessed as inhibition of electrically-stimulated muscle contraction; format: tissue-based
Chain of mu/kappa opioid receptor (Cavia porcellus) (P41144 whole entry, looked up): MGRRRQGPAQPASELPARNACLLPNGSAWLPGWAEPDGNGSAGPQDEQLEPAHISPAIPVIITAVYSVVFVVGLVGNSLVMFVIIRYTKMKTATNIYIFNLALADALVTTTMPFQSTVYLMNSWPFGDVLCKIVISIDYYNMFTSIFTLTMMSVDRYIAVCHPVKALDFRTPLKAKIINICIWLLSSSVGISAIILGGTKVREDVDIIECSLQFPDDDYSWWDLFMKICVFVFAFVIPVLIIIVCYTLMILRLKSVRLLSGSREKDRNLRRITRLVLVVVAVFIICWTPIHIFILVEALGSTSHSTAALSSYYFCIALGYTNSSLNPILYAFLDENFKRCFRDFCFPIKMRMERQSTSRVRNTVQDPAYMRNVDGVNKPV
Chain of mu/kappa opioid receptor (Cavia porcellus) (P97266 whole entry, looked up): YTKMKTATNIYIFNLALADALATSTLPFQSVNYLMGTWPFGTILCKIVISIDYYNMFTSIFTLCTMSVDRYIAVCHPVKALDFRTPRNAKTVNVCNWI

Rattus norvegicus = species on record: Rattus norvegicus; assay: Selectivity ratio of Ki for mu opioid receptor in rat brain membranes to Ki for delta opioid receptor in rat brain membranes; format: cell membranes
Mu-type opioid receptor [4] = molecular target: Mu-type opioid receptor (Rattus norvegicus, UniProt P33535); assay: Displacement of [3H]DAMGO from mu opioid receptor in rat brain membranes; format: cell membranes
Chain of Mu-type opioid receptor (Rattus norvegicus, UniProt P33535) (P33535 whole entry): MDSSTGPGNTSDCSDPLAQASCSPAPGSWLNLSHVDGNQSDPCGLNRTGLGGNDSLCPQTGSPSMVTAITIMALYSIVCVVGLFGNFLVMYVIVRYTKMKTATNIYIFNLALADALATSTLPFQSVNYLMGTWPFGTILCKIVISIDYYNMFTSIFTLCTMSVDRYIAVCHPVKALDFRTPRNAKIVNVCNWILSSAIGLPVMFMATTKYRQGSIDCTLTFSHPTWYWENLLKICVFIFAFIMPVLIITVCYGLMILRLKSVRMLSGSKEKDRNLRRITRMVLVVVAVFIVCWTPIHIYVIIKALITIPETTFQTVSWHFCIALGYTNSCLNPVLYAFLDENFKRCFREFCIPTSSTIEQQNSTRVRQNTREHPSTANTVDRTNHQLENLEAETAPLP
Procedure, shortened: (§2)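 Competitive displacement of tritiated radioligands, with affinities reported as Ki. Mu sites were labelled with [³H]DAMGO and delta sites with [³H]DSLET, both on rat brain membranes. Kappa sites were labelled with [³H]U69,593 on guinea pig brain membranes.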

Mu-type opioid receptor [5] = molecular target: Mu-type opioid receptor (Cavia porcellus, UniProt P97266); assay: Agonist activity at mu opioid receptor in guinea pig ileum assessed as […] of electrically-stimulated muscle contraction; format: tissue-based
Chain of Mu-type opioid receptor (Cavia porcellus, UniProt P97266) (P97266 whole entry): as the sequence (P97266 whole entry, looked up) above

[6] = molecular target: Kappa-type opioid receptor (Cavia porcellus, UniProt P41144); assay: Displacement of [3H]U69,593 from kappa opioid receptor in guinea pig brain membranes; format: cell membranes, Membrane; procedure, shortened: as §2
Chain of Kappa-type opioid receptor (P41144 whole entry): as the sequence (P41144 whole entry, looked up) above

[7] = molecular target: Delta-type opioid receptor (Rattus norvegicus, UniProt P33533); assay: Displacement of [3H]DSLET from delta opioid receptor in rat brain membranes; format: cell membranes; procedure, shortened: as §2
Chain of Delta-type opioid receptor (P33533 whole entry): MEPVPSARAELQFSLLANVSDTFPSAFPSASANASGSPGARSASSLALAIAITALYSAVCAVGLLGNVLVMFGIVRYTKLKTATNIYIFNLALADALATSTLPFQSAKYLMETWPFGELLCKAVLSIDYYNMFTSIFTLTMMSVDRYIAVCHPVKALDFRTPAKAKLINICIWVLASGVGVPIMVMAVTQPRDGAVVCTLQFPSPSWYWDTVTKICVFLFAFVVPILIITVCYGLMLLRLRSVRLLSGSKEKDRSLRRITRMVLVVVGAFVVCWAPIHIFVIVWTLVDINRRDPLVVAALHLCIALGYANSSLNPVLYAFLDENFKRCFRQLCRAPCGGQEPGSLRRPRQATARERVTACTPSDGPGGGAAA

[8] = Selectivity ratio of Ki for kappa opioid receptor in guinea pig brain membranes to Ki for delta opioid receptor in rat brain membranes; format: cell membranes

With `Cc1cc(O)cc(C)c1C[C@H](NC(=N)N)C(=O)N1Cc2ccccc2C[C@H]1CN[C@@H](CCCCN)C(=O)N[C@@H](Cc1ccccc1)C(N)=O` as the compound, how does the IC35 [1] read?
The IC35 was 7.35 nM.

For `Cc1cc(O)cc(C)c1C[C@H](NC(=N)N)C(=O)N1Cc2ccccc2C[C@H]1C(=O)N[C@@H](Cc1ccccc1)C(=O)N[C@@H](Cc1ccccc1)C(=O)O`, which IC35 [1] is on record?
The IC35 was 1.57 nM.

With `N[C@@H](Cc1ccc(O)cc1)C(=O)N1Cc2ccccc2C[C@H]1C(=O)N[C@@H](Cc1ccccc1)C(=O)N[C@@H](Cc1ccccc1)C(=O)O` (HELM PEPTIDE1{Y.[Tic].F.F}$$$$V2.0) as the compound, how does the Ke [2] read?
The Ke was 480 nM.

Which IC35 [1] does the source give for `Cc1cc(O)cc(C)c1C[C@H](N)C(=O)N1Cc2ccccc2C[C@H]1CN[C@@H](CCCCN)C(=O)N[C@@H](Cc1ccccc1)C(N)=O` here?
The IC35 was 23.2 nM.

For `N=C(N)N[C@@H](Cc1ccc(O)cc1)C(=O)N1Cc2ccccc2C[C@H]1C(=O)N[C@@H](Cc1ccccc1)C(=O)N[C@@H](Cc1ccccc1)C(=O)O`, which Imax [1] is on record?
The Imax was 33%.

What does the source list for `Cc1cc(O)cc(C)c1C[C@H](NC(=N)N)C(=O)N1Cc2ccccc2C[C@H]1C(=O)O`?
Imax [3]: 50%; Imax [1]: 50%

Which Ratio Ki (Rattus norvegicus) does the source give for `Cc1cc(O)cc(C)c1C[C@H](N)C(=O)N1Cc2ccccc2C[C@H]1C(=O)N[C@@H](CCCCN)C(=O)N[C@@H](Cc1ccccc1)C(N)=O` (HELM PEPTIDE1{[Cc1cc(O)cc(C)c1C[C@H](N)C(=O)[*:2]].[Tic].K.F.[am]}$$$$V2.0) here?
The Ratio Ki was 63.

What about the Ki (Mu-type opioid receptor [4]) of the same compound?
Its Ki is 19.4 nM.

And the IC50 (Mu-type opioid receptor [5])?
Its IC50 is 16.5 nM.

And the Ki [6]?
The Ki was 2.23 nM.

What about the Ke [2] of the same compound?
The Ke was 2.18 nM.

What about the Ki [7] of the same compound?
The Ki was 0.306 nM.

What about the Ratio Ki [8] of the same compound?
The Ratio Ki was 7.

With `N=C(N)N[C@@H](Cc1ccc(O)cc1)C(=O)N1Cc2ccccc2C[C@H]1CN[C@@H](Cc1ccccc1)C(=O)N[C@@H](Cc1ccccc1)C(=O)O` as the compound, how does the Imax [1] read?
The Imax was 50%.

With `Cc1cc(O)cc(C)c1C[C@H](N)C(=O)N1Cc2ccccc2CC1CN[C@@H](Cc1ccccc1)C(=O)N[C@@H](Cc1ccccc1)C(N)=O` (some centres not stated) as the compound, how does the IC50 (Mu-type opioid receptor [5]) read?
The IC50 was 7.71 nM.

What about the Ke [2] of the same compound?
The Ke was 0.537 nM.
